Each structure is given as a SMILES string.

For the assay, the system named is Schistosoma mansoni. Put plainly: In vitro antischistosomal activity, minimum active concentration to cause severe damage or death of worms at 96 hr against Schistosoma mansoni. It counts as functional. The gist of the method:
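Adult S. mansoni pairs (Puerto Rican strain, 46-day infection, recovered from mice) incubated at 37 °C, 2.0 mL medium per pair, in serumless medium with 50 µg/mL gentamycin sulfate. Compound dissolved in DMSO, final DMSO ≤1%. Worms examined by inverted microscope at intervals up to 96 h, when the final reading was taken.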
With `Cc1cc(O)n2nc(-c3ccccc3)cc2n1`, the MAC is 100 µg/mL. Molecule `Cc1cccc(-c2cnn3c(O)cc(C)nc23)c1` gave an MAC of 100 µg/mL. Molecule `Cc1cccc(-c2cnn3c(O)cc(-c4ccccc4)nc23)c1` came in with an MAC of 1 µg/mL. Then `Cc1cc(=S)n2nccc2n1C`, with greater than 100 µg/mL; and `Cc1cc(O)n2nc(-c3cccc(Cl)c3)cc2n1`, with greater than 100 µg/mL; and `COc1cc(-c2cc3nc(C)cc(S)n3n2)cc(OC)c1OC`, with 1 µg/mL. Molecule `CCn1ccc(=S)n2nccc12` displayed an MAC of 100 µg/mL. Molecule `Cc1cc(S)n2ncc(-c3ccccc3)c2n1` gave an MAC of 1 µg/mL. Turning to `Cn1ccc(=S)n2nc(-c3ccccc3)cc12`, the MAC amounted to 10 µg/mL. In the case of `Cc1cc(S)n2nc(-c3ccccc3)cc2n1`, the MAC turned out to be 1 µg/mL. Molecule `CCOC(=O)c1cnn2c(S)cc(C)nc12` came in with an MAC of 10 µg/mL. `Cc1cc(O)n2ncc(-c3ccccc3)c2n1`: the MAC was 100 µg/mL. The value for `Cc1cccc(-c2cnn3c(S)cc(C)nc23)c1` was 100 µg/mL; that for `Oc1ccnc2c(-c3ccccc3)cnn12` was 100 µg/mL; that for `COc1cc(-c2cc3nc(-c4ccccc4)cc(O)n3n2)cc(OC)c1OC` was greater than 100 µg/mL.

Regarding `Sc1ccnc2c(-c3ccccc3)cnn12`, the MAC amounted to 1 µg/mL. For `CCCn1ccc(=S)n2nc(-c3ccccc3)cc12`, the MAC amounted to 10 µg/mL. Then `COc1cc(-c2cc3nc(C)cc(O)n3n2)cc(OC)c1OC`, with greater than 100 µg/mL; and `Sc1ccnc2cc(-c3ccccc3)nn12`, with 1 µg/mL. With `CCn1ccc(=O)n2nccc12`, the MAC is greater than 100 µg/mL.

As for `Cc1cc(S)n2ncc(-c3ccc(Cl)cc3)c2n1`, the MAC is 100 µg/mL. Then `CCOC(=O)c1cnn2c(O)cc(-c3ccccc3)nc12`, with greater than 100 µg/mL. Consider `Oc1cc(-c2ccccc2)nc2cc(-c3ccccc3)nn12`, for which the MAC is greater than 100 µg/mL. Then `Cc1cc(=O)n2nccc2n1C`, with 100 µg/mL. As to `Sc1ccnc2ccnn12`, the MAC was found to be 1 µg/mL. `Cc1cc(S)n2nccc2n1` gave an MAC of 3.2 µg/mL. Consider `Oc1cc(-c2ccccc2)nc2c(-c3ccc(Cl)cc3)cnn12`, for which the MAC came out at 100 µg/mL. In turn, `CCCn1ccc(=O)n2nc(-c3ccccc3)cc12` showed an MAC of 100 µg/mL. As to `Cn1ccc(=O)n2nccc12`, the MAC was greater than 100 µg/mL. On to `Sc1cc(-c2ccccc2)nc2ccnn12`, for which the MAC turned out to be 1 µg/mL.

On to `Oc1cc(-c2ccccc2)nc2c(-c3ccccc3)cnn12`, for which the MAC is 10 µg/mL. The value for `Cn1c(-c2ccccc2)cc(=O)n2nc(-c3ccccc3)cc12` was 100 µg/mL; that for `Cn1ccc(=S)n2nccc12` was greater than 100 µg/mL.

`Oc1cc(-c2ccccc2)nc2ccnn12` returned an MAC greater than 100 µg/mL. `Sc1cc(-c2ccccc2)nc2cc(-c3ccccc3)nn12` came in with an MAC of 1 µg/mL. Molecule `Cc1cccc(-c2cnn3c(S)ccnc23)c1` had an MAC of 0.32 µg/mL. In the case of `Cc1cccc(-c2cnn3c(O)ccnc23)c1`, the MAC was 100 µg/mL. `O=c1cc(-c2ccccc2)[nH]c2cc(-c3cccc(Cl)c3)nn12` had an MAC greater than 100 µg/mL. Then `Oc1ccnc2cc(-c3ccccc3)nn12`, with greater than 100 µg/mL; and `Cn1ccc(=O)n2nc(-c3ccccc3)cc12`, with greater than 100 µg/mL.

Values taken from ChEMBL document CHEMBL1121837, “Synthesis and antischistosomal activity of certain pyrazolo[1,5-a]pyrimidines” (1981).
